Screening results as filed in PubChem BioAssay.
PGC1a acetyl inh: lowers PGC1a acetylation signal in U2OS cells | AlphaScreen anti-acetyl-lysine; with virally co-expressed GCN5 acetyltransferase | inhibition, % at 15.6 µM | hit rate 0.17% among 350,000;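 active = every replicate shows inhibition of at least 40%; inconclusive = mean inhibition at least 40% but some replicate below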;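 also: 0% = neutral control wells and 100% = positive control wells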
EWS-Fli block: blocks EWS/Fli oncoprotein-driven transcription; A673 NR0B1-luciferase reporter, viability-normalised; inhibition, % at 12.6 µM; hit rate 0.67% among 350,000;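 active = mean inhibition of at least 50% after viability correction, with every replicate also passing that limit; inconclusive = mean reaches 50% but only one of two replicates passes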;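 also: firefly luciferase signal divided by Alamar Blue viability fluorescence both relative to DMSO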
Env fusion inh: inhibitors of HIV Env-mediated cell fusion; AID 651610; HeLa-JRFL Env/CEM21 cell fusion, luciferase; hit rate 1.1% among 360,000; inhibition, % at 12.3 µM;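 active = mean replicate inhibition score of at least 50 and every replicate individually at or above 50; inconclusive = only one of the two criteria met; inactive = mean below 50 and not all replicates reaching 50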;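 also: 0% = plate neutral controls and 100% = maraviroc near 300 nM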
PAX8 inh HTS: PAX8 transcriptional activity inhibition; RMG-I TPO-luciferase reporter, SteadyGlo, 24 h; inhibition, % at 12.6 µM; hit rate 1.2% among 360,000; AID 652154;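 active = mean replicate inhibition at least 60% with every replicate also reaching 60%; inconclusive = only one of the two criteria is met; inactive = mean below 60% and not all replicates reaching 60%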;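 also: luciferase light reporting Pax8 driven TPO promoter activity; plate controls were median of neutral control wells for no effect and mitoxantrone controls for full effect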
FGF22 binding: FGF22 (human) thermal shift binding | hit rate 1.5% among 340,000 | activity (Tm shift, normalised), % at 9.99 µM | AID 651658 | recombinant FGF22 thermal shift, SYPRO orange fluorescence; percent of sucrose octasulfate shift, DMSO zero;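 active = mean Tm shift, scaled 0 neutral to 100 positive control, at about 1.3% or above, every replicate too, limit read from the data; inconclusive = no clear call, values can overlap the other calls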
Target sequence (Q9HCT0 whole entry, looked up): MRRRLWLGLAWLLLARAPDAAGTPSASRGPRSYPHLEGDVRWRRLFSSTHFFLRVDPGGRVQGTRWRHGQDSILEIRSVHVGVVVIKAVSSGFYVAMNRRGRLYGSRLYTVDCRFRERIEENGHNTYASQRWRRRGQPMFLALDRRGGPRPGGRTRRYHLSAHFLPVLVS
FN deposit inh: fibronectin deposition inhibition; AID 743247; inhibition, % at 12.6 µM; AH1F fibroblasts, Alexa488-fibronectin deposition fluorescence, overnight; hit rate 0.086% among 350,000;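 active = mean inhibition across replicates of 30% or more, regardless of how many single replicates reach that level; inconclusive = mean under 30% yet at least half of replicates reach 30%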;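 also: positive control wells lacked labelled fibronectin entirely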
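test system = AH1F fibroblasts assembling fluorescent fibronectin matrix | quantity = 10000 AH1F cells per well | buffer or medium = DMEM plus 2% serum, read in PBS | doses = single dose, pinned | incubation = 1 h cell attachment, overnight exposure to compound and label | detection = fluorescence at 485 nm excitation, 525 nm emission | read-out basis = inhibition from reduced deposited-fibronectin fluorescence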
Active calls of the source: *; [ ] = dose if it differs, or a comment. Most compounds without a hit are left out; they make up all but 3.1% or so of the library.

O=C(NCc1ccco1)c1ccc(F)c(S(=O)(=O)N2CCCCC2)c1 was read as PGC1a acetyl inh -10.4, EWS-Fli block 9.4, Env fusion inh 12.2, PAX8 inh HTS 3.1, FGF22 binding 43.0* and FN deposit inh 1.8.
Screening Cn1c(CN2CCCC2)nc2cc(NC(=O)COc3ccc(Cl)cc3)ccc21 returned PGC1a acetyl inh 52.3*, EWS-Fli block -3.4 and FGF22 binding 0.2.
`CCCCNC(=S)Nc1ccc(Cl)cc1` gave EWS-Fli block 78.4*, Env fusion inh -12.7, PAX8 inh HTS -28.6 and FGF22 binding 0.5.
Screening COc1ccc2c3c([nH]c2c1)[C@@H](CO)N(Cc1nccs1)CC31CCN(C(=O)C2CCC2)CC1 returned EWS-Fli block -6.9, PAX8 inh HTS -17.5 and FGF22 binding -0.2.
Screening CCCNC(=O)N1CC2(C1)CN(C(=O)CC)[C@H](CO)c1[nH]c3cc(OC)ccc3c12 returned EWS-Fli block -5.9, Env fusion inh -9.2[16.7 µM] and FGF22 binding 0.1.
Screening C[C@@H]1CN([C@@H](C)CO)S(=O)(=O)c2ccc(C#CC(C)(C)O)cc2O[C@@H]1CN(C)C(=O)C1CC1 returned PGC1a acetyl inh 2.2, EWS-Fli block -2.5 and Env fusion inh -6.1[16.7 µM].
CN(CCC#N)C(=O)CC1(Cc2ccccc2)CCOC(C)(C)C1 (centres undefined) was read as PGC1a acetyl inh 1.4, EWS-Fli block 0.5, Env fusion inh -5.7, PAX8 inh HTS 2.4, FGF22 binding 0.0 and FN deposit inh 3.2.
CN(CC(=O)NC1CC(C)(C)NC(C)(C)C1)S(=O)(=O)c1cc(Cl)ccc1Cl was read as PGC1a acetyl inh -1.8, EWS-Fli block 6.8, Env fusion inh 19.7, PAX8 inh HTS 7.8, FGF22 binding 43.2* and FN deposit inh 6.1.
Screening CC(Sc1nc2cc([N+](=O)[O-])ccc2n1-c1ccc(F)cc1)C(=O)NCc1ccc2c(c1)OCO2 (centres undefined) returned PGC1a acetyl inh -8.1, Env fusion inh 94.0*, PAX8 inh HTS -3.9 and FN deposit inh -1.6.
`ON=C1c2cc(OCCN3CCCCC3)ccc2-c2ccc(OCCN3CCCCC3)cc21` gave PGC1a acetyl inh -3.0.
For C[C@@H]1CN([C@@H](C)CO)C(=O)c2cc(C#C[C@@H](C)O)cnc2O[C@@H]1CN(C)C(=O)c1ccccc1 the results were PGC1a acetyl inh 4.9, EWS-Fli block -9.5, Env fusion inh 0.4[16.7 µM], FGF22 binding -0.1 and FN deposit inh -10.7.
For Cc1cc(C)cc(-n2c(SC(C)C(=O)NCc3ccc4c(c3)OCO4)nc3ccccc3c2=O)c1 (centres undefined) the results were EWS-Fli block 10.1, Env fusion inh 64.2*, PAX8 inh HTS 3.0, FGF22 binding 0.3 and FN deposit inh -0.2.
COc1ccc(C2/C=C\CN(C(=O)c3ccccc3)[C@H](Cc3ccccc3)C(=O)N2Cc2ccc(F)cc2)cc1 (some centres undefined) was read as PGC1a acetyl inh -17.8, EWS-Fli block 21.4, PAX8 inh HTS -5.3, FGF22 binding 43.5* and FN deposit inh 5.5.
`C=CCN(C(=O)c1csnn1)C(C(=O)NCc1ccc(F)cc1)c1ccccc1F` (centres undefined) gave EWS-Fli block 11.0, Env fusion inh 1.1, PAX8 inh HTS 3.3, FGF22 binding 42.9* and FN deposit inh -4.7.
Screening Cc1cc2nc(-c3ccc[nH]c3=O)[nH]c2cc1C returned EWS-Fli block 62.1*, Env fusion inh 24.8, PAX8 inh HTS 57.2, FGF22 binding 0.6 and FN deposit inh -2.5.
For COc1ccc(S(=O)(=O)Nc2ccc3c(c2)CC(=O)N([C@H](C)CO)C[C@@H](C)[C@H](CN(C)S(=O)(=O)c2cccs2)O3)cc1 the results were PGC1a acetyl inh 12.8, EWS-Fli block -0.8, Env fusion inh 28.9[16.7 µM], PAX8 inh HTS -22.8, FGF22 binding -0.5 and FN deposit inh -14.7.
O=C(Nc1ccc(F)cc1)N[C@@H]1C[C@@H]2O[C@@H](CO)CC[C@@H]2O[C@@H]1CCc1ccc(C2=CCCC2)cc1 was read as PGC1a acetyl inh -27.6, EWS-Fli block -3.6 and PAX8 inh HTS 7.1.
`O=C(Nc1ccccc1F)N1CCCCN2[C@H](CO)[C@@H](c3ccc(C#Cc4ccccc4)cc3)[C@@H]2C1` gave PGC1a acetyl inh -44.2, PAX8 inh HTS -21.7 and FGF22 binding -0.3.
For C[C@@H]1CN([C@H](C)CO)C(=O)Cc2cc(NC(=O)Cn3cnnn3)ccc2O[C@H]1CN(C)S(=O)(=O)c1cccs1 the results were PGC1a acetyl inh -0.2, EWS-Fli block 0.8, Env fusion inh -13.3[16.7 µM], PAX8 inh HTS -16.0 and FGF22 binding 0.1.
Screening C[C@@H]1CCCCO[C@H](CN(C)Cc2ccc(Cl)c(Cl)c2)[C@@H](C)CN([C@@H](C)CO)C(=O)c2cc(NS(=O)(=O)c3ccc(Cl)cc3)ccc2O1 returned PGC1a acetyl inh -8.5, EWS-Fli block 0.8, PAX8 inh HTS 79.9*, FGF22 binding -0.2 and FN deposit inh -8.8.
Screening COc1cc2c(cc1NC(=O)C(Cl)Cl)-c1ccc(NC(=O)C(Cl)Cl)cc1C2 returned EWS-Fli block 22.7, Env fusion inh -177.5, PAX8 inh HTS 79.3*, FGF22 binding -0.3 and FN deposit inh 6.9.
C[C@H]1CN([C@@H](C)CO)C(=O)c2cccc(NC(=O)C3CCCCC3)c2O[C@H]1CN(C)C(=O)Nc1ccc(C(F)(F)F)cc1 was read as PGC1a acetyl inh 8.4, EWS-Fli block 4.9, PAX8 inh HTS 13.1 and FGF22 binding -0.6.
Screening C[C@H]1CCCCO[C@H](CN(C)C(=O)Nc2ccc(C(F)(F)F)cc2)[C@@H](C)CN([C@@H](C)CO)C(=O)c2cc(NC(=O)NC3CCCCC3)ccc2O1 returned PGC1a acetyl inh 11.6, EWS-Fli block 6.3, Env fusion inh 41.3[16.7 µM], PAX8 inh HTS 49.6, FGF22 binding -0.4 and FN deposit inh -3.9.
Cc1ccc(S(=O)(=O)N2CCOCC2)cc1NC(=O)CSc1nnc2n1CCCCC2 was read as EWS-Fli block -10.5, Env fusion inh -5.7, PAX8 inh HTS -3.3, FGF22 binding -0.2 and FN deposit inh -15.7.
For O=C(/C=C/c1ccccc1)NCCc1ccc2c(c1)OCCO2 the results were EWS-Fli block -3.9, Env fusion inh -19.4, PAX8 inh HTS 69.4*, FGF22 binding -0.2 and FN deposit inh 4.0.
Screening C[C@H]1CCCCO[C@@H](CN(C)S(=O)(=O)c2ccc(Cl)cc2)[C@@H](C)CN([C@@H](C)CO)C(=O)c2cc(NS(=O)(=O)c3ccc(F)cc3)ccc2O1 returned PGC1a acetyl inh 3.0, EWS-Fli block 6.6, Env fusion inh 10.9[16.7 µM], PAX8 inh HTS 62.6*, FGF22 binding -0.5 and FN deposit inh -1.4.
For COc1cccc(C#Cc2ccc3c(c2)[C@H]2[C@H](CCN2S(=O)(=O)c2ccc(C)cc2)[C@H](CO)N3)c1 the results were PGC1a acetyl inh -15.6, EWS-Fli block -3.4, Env fusion inh -15.4[16.7 µM], FGF22 binding 0.2 and FN deposit inh -16.1.
